Laboratory results reported in the RNAGym collection of RNA variant scans (doi:10.1126/science.aae0568).
This sample holds only a part of the variants without activity.

B1: tRNA (parent)
chain: GUUCCGUUGGCGUAAUGGUAACGCGUCUCCCUCCUAAGGAGAAGACUGCGGGUUCGAGUCCCGUACGGAACG

Variants of: B1
Assay: yeast fitness relative to wild type (ratio to wild type); higher = fitter; tRNA-Arg(CCU), competitive growth, 37 C, YPD
Procedure, shortened: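 Amplicons of the tRNA-Arg(CCU) gene were sequenced, 100-nucleotide paired-end, from the start population and from each end population of a pooled yeast competition. The competition, in six parallel replicates, lasted 24 hours in YPD at 37°C. Fitness relative to wild type was calculated from changes in genotype frequencies. Genotypes had to have ≥ 100 starting reads, and estimates < 0.5 were set to 0.5.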
Work on GUUCCGUUGGCCUGCUGGUAACGCGUCUCCCUCCUAAGGAGAAGACUGCGGCUUCGAGUCCCGUACGGAACG [G12C A14G A15C G52C] yielded a yeast fitness of at most 0.5. Work on GUUCCGUUGGCCUGAUGGUAACGCGUUUCCCUACUAAGGAGAAGCCUGCGGGUACGAGUCCCGUACGGAACG [G12C A14G C27U C33A A45C U54A] yielded a yeast fitness of at most 0.5. Work on GUUCCGUUGGCCUGAUGGUAACGCGUCUCCCUGCUAAGGAGAACACUGCGGGUUCGAGUCCCGUACGGAACG [G12C A14G C33G G44C] yielded a yeast fitness of at most 0.5. For GUUCCGUUGGCCUGAUGAUAACGCGUCUCCCUGCUAAGGAGAAGACUGCGGGUUCGAGUCCCGUACGGAACG [G12C A14G G18A C33G], the yeast fitness was at most 0.5. Variant GUUCCGUUGGCCUGAUGGUAACGCAUCUCCCUCCUAAGGACAAGACUGCGGGUUCGAGUCUCGUACGGAGCG [G12C A14G G25A G41C C61U A70G] has a yeast fitness of at most 0.5. For GUUCCGUUGGCCUUAUGGUUACACGUCUCCCUCCUAAGGAGAAAACUGCGGGUUCGGGUCCCGUACGGAUCG [G12C A14U A20U G23A G44A A57G A70U], the yeast fitness was 0.575. GUUCCGUUGGCCUUAUGGUUACACGUCUCCCUCCUAAGGAGAAGACUGCGGGUUCGAGUCCCGUACGAAACG [G12C A14U A20U G23A G68A] gave a yeast fitness of at most 0.5. Variant GUUCCGUUGGCCUUAUGGUAACGCGUGUCCCUCCUAAGGAGAAGUGUGCGGGUUCAAGUCCCGUACGGAACG [G12C A14U C27G A45U C46G G56A] has a yeast fitness of at most 0.5. Work on GUUCCGUUGGCCUUAUGGUAACGCGUCUCCCUCCUAAGGAGAAGACUGCGGGUUCGAGUCGCGCACGGAACG [G12C A14U C61G U64C] yielded a yeast fitness of at most 0.5. With GUUCCGUUGGCCUACUGGUAACGCGUCUCCCUCCUAAGGAGAAGACUGCGGGUUCGAGUCCCGUACGGAACG [G12C A15C] the yeast fitness was 0.67. GUUCCGUUGGCCUACUGGUUACGCGUCUCCCUCCUAACGAGAAGACUGCCGGUUCGAGUCCCGUACGGAACG [G12C A15C A20U G38C G50C] showed a yeast fitness of at most 0.5. For GUUCCGUUGGCCUACUGGUUACGCGUCUCCCUCCUAAGGAAAAGACUGCGGGUUCGAGUCCCGUACGGAACG [G12C A15C A20U G41A], the yeast fitness was at most 0.5. In the case of GUUCCGUUGGCCUACUGGUUACGCGUCUCCCUCCUAAGGAGAAGACUGCGGGAUCGAGGCCCGUACGGAACG [G12C A15C A20U U53A U59G], the yeast fitness is reported as at most 0.5. In the case of GUUCCGUUGGCCUACUGGAAACGCGUCUCCCUCUUAAGGAGAAGACUGAGGGUUCGAGUCCCGUACGGAACG [G12C A15C U19A C34U C49A], the yeast fitness is reported as at most 0.5. GUUCCGUUGGCCUACUGGAAACGCGUCUCCCUCUUAAGGAGAAGACUGAGGGUUCGAGUCCCGUACAGAACG [G12C A15C U19A C34U C49A G67A] gave a yeast fitness of 0.547. Work on GUUCCGUUGGCCUACUGGAAACGCGUCUCCCUCUUAAGGAGAAGACUGGGGGUUCGAGUCCCGUACGGUACG [G12C A15C U19A C34U C49G A69U] yielded a yeast fitness of at most 0.5. For GUUCCGUUGGCCUAGUGGUAACGCGUCUCCCUCCUAUGGGGAAGACUGCGGGUCCGAGUCCCGUAGGGAACG [G12C A15G A37U A40G U54C C66G], the yeast fitness was 0.538. GUUCCGUUGGCCUAGUGGUAACGUGUCUCCCUCCUAAGGAGAGGACUGCGGGUUCGAGUCCCGUACGGAACG [G12C A15G C24U A43G] showed a yeast fitness of 0.522. GUUCCGUUGGCCUAGUGGUAACGCGUCUCCCUCAUAAGGAGAAGACUGCGGGUUCGAGUCCCCUACGGACCG [G12C A15G C34A G63C A70C] gave a yeast fitness of 0.641. For GUUCCGUUGGCCUAGUGGUAACGCGUCUCCCUCCUAAGGAGAACACUGCGGGUUCGUGUCCCGUACGGAACG [G12C A15G G44C A57U], the yeast fitness was 0.69. Work on GUUCCGUUGGCCUAUUGGUAACGCGUCUCCCUCCUAAGGAGAAGACUGUGGGUUCGAGUCCCGUACGGAACG [G12C A15U C49U] yielded a yeast fitness of at most 0.5. Variant GUUCCGUUGGCCUAAUGGUCACGCGUCUCCCUCCUGAGGAGAAGACUGCGGGUUCGAGUCCCGUACGGAACG [G12C A20C A36G] has a yeast fitness of 0.581. With GUUCCGUUGGCCUAAUGGUCACGAGUCUCCCUCCUCAGGAGAAGACUCCGGGUUCGAGUCCCGUACGGAACG [G12C A20C C24A A36C G48C] the yeast fitness was at most 0.5. In the case of GUUCCGUUGGCCUAAUGGUCACGCGUCUCUGUCCUAAGGAGAAGACUGCGGGUUCGAGUCCCGUACGGAACG [G12C A20C C30U C31G], the yeast fitness is reported as at most 0.5. With GUUCCGUUGGCCUAAUGGUCACGCGUCUCCGUCCUAAGGAGAAGACUGCGCGUUCGAGUCCCGUACGGAACG [G12C A20C C31G G51C] the yeast fitness was at most 0.5. In the case of GUUCCGUUGGCCUAAUGGUCACGCGUCUCCCUCGUAAGGAGAAGACUGCGGGUGCGAGUCCCGUACGGAACG [G12C A20C C34G U54G], the yeast fitness is reported as at most 0.5. GUUCCGUUGGCCUAAUGGUUACGCGUCUCCCUCCUGAGGAGAAGAAUGCGGGUACGAGUCCCGUACGGAUCG [G12C A20U A36G C46A U54A A70U] showed a yeast fitness of at most 0.5. GUUCCGUUGGCCUAAUGGUUACGCGUCUCCCUCCUGAGGAGAAGAAUGCGGGUACGAGUCCCGUACCGAACG [G12C A20U A36G C46A U54A G67C] showed a yeast fitness of at most 0.5. Work on GUUCCGUUGGCCUAAUGGUUACGCGUCUCCCUCCUAAGGAGAAGUCUGCAAGUUCGAGUCCCGUACGGAACG [G12C A20U A45U G50A G51A] yielded a yeast fitness of at most 0.5. With GUUCCGUUGGCCUAAUGGUUAGGCGUCUCCCUCCUAAGGAGAAGACUGCAGGUUCGAGUCACGUACGGAACG [G12C A20U C22G G50A C61A] the yeast fitness was 0.567. GUUCCGUUGGCCUAAUGGUUACGUGUCUCCCUCCUAAGGAGAAGACUGCGAGUUCGAGUCCCGUACGCAACG [G12C A20U C24U G51A G68C] showed a yeast fitness of at most 0.5. GUUCCGUUGGCCUAAUGGUUACGCGUCUCUCUCCUAAGGAGAAGACUGCGGGUUCGAGUCCCGUGCGGCACG [G12C A20U C30U A65G A69C] gave a yeast fitness of at most 0.5. With GUUCCGUUGGCCUAAUGGUUACGCGUCUCUCUCCUAAAGAGAAGACUGCGGGUUUGAGUCCCGUAUGGAACG [G12C A20U C30U G38A C55U C66U] the yeast fitness was at most 0.5. For GUUCCGUUGGCCUAAUGGUUACGCGUCUCCAUCCUAAGGAGAAGACUGCGGGUUCGAGUCCCGUGCGGAACG [G12C A20U C31A A65G], the yeast fitness was at most 0.5. GUUCCGUUGGCCUAAUGGUUACGCGUCUCCCUUCUAUGGAGAAGACUGCGGGUUCGUGUCCCGUACGGAACG [G12C A20U C33U A37U A57U] showed a yeast fitness of at most 0.5. GUUCCGUUGGCCUAAUGGUUACGCAUCUCCCUCCUAAGGAGAAGACUGCGGGUUCGAGUCCCGUACGGAACG [G12C A20U G25A] gave a yeast fitness of at most 0.5. GUUCCGUUGGCCUAAUGGUUACGCAUCUCCCUCCUGAGGAGAAGACUGCGGGUUCGAGUCCCGUACGGAACG [G12C A20U G25A A36G] showed a yeast fitness of at most 0.5.
